Experiments:
Format in all cases: ADME, organism-based
Settings in all cases: in vivo
[1] = Drug concentration in ovariectomized nu/nu mouse plasma assessed 3-(4-morpholinopyrido [3',2':4,5] furo [3,2-d] pyrimidin-2-yl)phenol at 10 mg/kg, po measured after 8 hrs by UHPLC-MS analysis
Method in brief: (§1)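 Female ovariectomized Nu/Nu mice, 4–6 weeks old, n = 5 per group. Single 10 mg/kg oral gavage in 5% DMSO/40% PEG 400/55% saline. Orbital-sinus blood was taken at 0.5, 1, 3, 8 and 24 h, one sampling per group, into EDTA. Plasma was spun at 4 °C and stored at −80 °C. The prodrug's boronic acid metabolite and phenol were quantified by C18 UHPLC–TSQ MS/MS with an acetonitrile/water 0.05% formic acid gradient.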

[2] = Drug concentration in ovariectomized nu/nu mouse plasma assessed 3-(4-morpholinopyrido [3',2':4,5] furo [3,2-d] pyrimidin-2-yl)phenol at 10 mg/kg, po measured after 24 hrs by UHPLC-MS analysis; method in brief: as §1
[3] = Cmax in ovariectomized nu/nu mouse assessed 3-(4-morpholinopyrido [3',2':4,5] furo [3,2-d] pyrimidin-2-yl)phenol at 10 mg/kg, po measured upto 24 hrs by UHPLC-MS analysis; set-up: dose 10 mg/kg, route oral; method in brief: as §1
[4] = Tmax in ovariectomized nu/nu mouse assessed 3-(4-morpholinopyrido [3',2':4,5] furo [3,2-d] pyrimidin-2-yl)phenol at 10 mg/kg, po measured upto 24 hrs by UHPLC-MS analysis; method in brief: as §1
[5] = Half life in ovariectomized nu/nu mouse assessed 3-(4-morpholinopyrido [3',2':4,5] furo [3,2-d] pyrimidin-2-yl)phenol at 10 mg/kg, po measured upto 24 hrs by UHPLC-MS analysis; method in brief: as §1
[6] = AUC (0 to 24 hrs) in ovariectomized nu/nu mouse assessed 3-(4-morpholinopyrido [3',2':4,5] furo [3,2-d] pyrimidin-2-yl)phenol at 10 mg/kg, po measured upto 24 hrs by UHPLC-MS analysis; set-up: dose 10 mg/kg, time < 24 hr, route oral; method in brief: as §1
[7] = Drug concentration in ovariectomized nu/nu mouse plasma assessed (3-(4-morpholinopyrido [3',2':4,5] furo [3,2-d] pyrimidin-2-yl)phenyl)boronic acid at 10 mg/kg, ip measured after 0.5 hrs by UHPLC-MS analysis
[8] = Drug concentration in ovariectomized nu/nu mouse plasma assessed (3-(4-morpholinopyrido [3',2':4,5] furo [3,2-d] pyrimidin-2-yl)phenyl)boronic acid at 10 mg/kg, ip measured after 1 hr by UHPLC-MS analysis
[9] = Drug concentration in ovariectomized nu/nu mouse plasma assessed (3-(4-morpholinopyrido [3',2':4,5] furo [3,2-d] pyrimidin-2-yl)phenyl)boronic acid at 10 mg/kg, ip measured after 3 hrs by UHPLC-MS analysis
[10] = Drug concentration in ovariectomized nu/nu mouse plasma assessed (3-(4-morpholinopyrido [3',2':4,5] furo [3,2-d] pyrimidin-2-yl)phenyl)boronic acid at 10 mg/kg, ip measured after 8 hrs by UHPLC-MS analysis
[11] = Drug concentration in ovariectomized nu/nu mouse plasma assessed (3-(4-morpholinopyrido [3',2':4,5] furo [3,2-d] pyrimidin-2-yl)phenyl)boronic acid at 10 mg/kg, ip measured after 24 hrs by UHPLC-MS analysis
[12] = Cmax in ovariectomized nu/nu mouse assessed (3-(4-morpholinopyrido [3',2':4,5] furo [3,2-d] pyrimidin-2-yl)phenyl)boronic acid at 10 mg/kg, ip measured upto 24 hrs by UHPLC-MS analysis; set-up: dose 10 mg/kg, route intraperitoneal
[13] = Tmax in ovariectomized nu/nu mouse assessed (3-(4-morpholinopyrido [3',2':4,5] furo [3,2-d] pyrimidin-2-yl)phenyl)boronic acid at 10 mg/kg, ip measured upto 24 hrs by UHPLC-MS analysis
[14] = AUC in ovariectomized nu/nu mouse assessed (3-(4-morpholinopyrido [3',2':4,5] furo [3,2-d] pyrimidin-2-yl)phenyl)boronic acid at 10 mg/kg, ip measured upto 24 hrs by UHPLC-MS analysis; set-up: time < 24 hr, dose 10 mg/kg, route intraperitoneal
[15] = Drug concentration in ovariectomized nu/nu mouse plasma assessed (3-(4-morpholinopyrido [3',2':4,5] furo [3,2-d] pyrimidin-2-yl)phenyl)boronic acid at 10 mg/kg, po measured after 0.5 hrs by UHPLC-MS analysis; method in brief: as §1
[16] = Drug concentration in ovariectomized nu/nu mouse plasma assessed (3-(4-morpholinopyrido [3',2':4,5] furo [3,2-d] pyrimidin-2-yl)phenyl)boronic acid at 10 mg/kg, po measured after 1 hr by UHPLC-MS analysis; method in brief: as §1
[17] = Drug concentration in ovariectomized nu/nu mouse plasma assessed (3-(4-morpholinopyrido [3',2':4,5] furo [3,2-d] pyrimidin-2-yl)phenyl)boronic acid at 10 mg/kg, po measured after 3 hrs by UHPLC-MS analysis; method in brief: as §1
[18] = Drug concentration in ovariectomized nu/nu mouse plasma assessed (3-(4-morpholinopyrido [3',2':4,5] furo [3,2-d] pyrimidin-2-yl)phenyl)boronic acid at 10 mg/kg, po measured after 8 hrs by UHPLC-MS analysis; method in brief: as §1
[19] = Drug concentration in ovariectomized nu/nu mouse plasma assessed (3-(4-morpholinopyrido [3',2':4,5] furo [3,2-d] pyrimidin-2-yl)phenyl)boronic acid at 10 mg/kg, po measured after 24 hrs by UHPLC-MS analysis; method in brief: as §1
[20] = Cmax in ovariectomized nu/nu mouse assessed (3-(4-morpholinopyrido [3',2':4,5] furo [3,2-d] pyrimidin-2-yl)phenyl)boronic acid at 10 mg/kg, po measured upto 24 hrs by UHPLC-MS analysis; set-up: dose 10 mg/kg, route oral; method in brief: as §1
[21] = Tmax in ovariectomized nu/nu mouse assessed (3-(4-morpholinopyrido [3',2':4,5] furo [3,2-d] pyrimidin-2-yl)phenyl)boronic acid at 10 mg/kg, po measured upto 24 hrs by UHPLC-MS analysis; method in brief: as §1
[22] = Half life in ovariectomized nu/nu mouse assessed (3-(4-morpholinopyrido [3',2':4,5] furo [3,2-d] pyrimidin-2-yl)phenyl)boronic acid at 10 mg/kg, po measured upto 24 hrs by UHPLC-MS analysis; method in brief: as §1
[23] = AUC (0 to 24 hrs) in ovariectomized nu/nu mouse assessed (3-(4-morpholinopyrido [3',2':4,5] furo [3,2-d] pyrimidin-2-yl)phenyl)boronic acid at 10 mg/kg, po measured upto 24 hrs by UHPLC-MS analysis; set-up: time < 24 hr, dose 10 mg/kg, route oral; method in brief: as §1

## CC1(C)OB(c2cccc(-c3nc(N4CCOCC4)c4oc5ncccc5c4n3)c2)OC1(C)C
[1]
  Cp: 4.1 ng/mL
[2]
  Cp: 0.7 ng/mL
[3]
  Cmax: 8.2 ng/mL
[4]
  Tmax: 1 h
[5]
  t1/2: 6.5 h
[6]
  AUC: 88.2 ng·h/mL
[7]
  Cp: 30.6 ng/mL
[8]
  Cp: 44.5 ng/mL
[9]
  Cp: 28 ng/mL
[10]
  Cp: 17.2 ng/mL
[11]
  Cp: 6.5 ng/mL
[12]
  Cmax: 44.5 ng/mL
[13]
  Tmax: 1 h
[14]
  AUC: 400.9 ng·h/mL
[15]
  Cp: 402.8 ng/mL
[16]
  Cp: 709.2 ng/mL
[17]
  Cp: 516.2 ng/mL
[18]
  Cp: 354.2 ng/mL
[19]
  Cp: 106.4 ng/mL
[20]
  Cmax: 709.2 ng/mL
[21]
  Tmax: 1 h
[22]
  t1/2: 9.2 h
[23]
  AUC: 8879.9 ng·h/mL
